Measured values published in ChEMBL document CHEMBL1155261, “Synthesis and biological evaluation of SANT-2 and analogues as inhibitors of the hedgehog signaling pathway” (Bioorg Med Chem, 2009).

Legend:
[1] = biological target: Sonic hedgehog protein (Mus musculus) (UniProt Q62226); test: Ratio of compound IC50 to cyclopamine IC50 for inhibition of SHH in mouse Shh-Light2 cells; type: functional, cell-based; settings: Shh Light II
Oryzias latipes [2] = test: Teratogenic activity in Oryzias latipes CAB embryo assessed as induction of cyclopia phenotype at 0.01 to 100 uM; type: organism-based; settings: in vivo
Summary of the method: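 CAB-strain medaka kept at 26 °C on a 14:10 h light/dark cycle. Fertilized eggs exposed from 4–5 hpf to 5 days post fertilisation at 26 °C in tap water (pH 8–8.2) with 0.1% methylene blue. Compounds added from ethanol stocks at 1% final solvent; controls received 1% ethanol. Embryos inspected visually for cyclopia (reduced eye distance).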

Oryzias latipes [3] = test: Teratogenic activity in Oryzias latipes embryo assessed as induction of cyclopia phenotype at 12.5 uM; type: organism-based; settings: in vivo
Summary of the method: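 Medaka (CAB strain) fertilized eggs, collected within 1–2 h post fertilization, exposed from 4–5 hpf to 5 days post fertilisation at 26 °C in tap water (pH 8–8.2) with 0.1% methylene blue; compounds added from ethanol stocks, final 1% ethanol, controls 1% ethanol. Tested range 0.01–100 µM. Embryos visually scored for cyclopia (reduced eye distance).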

Ratio IC50 [1] | SMILES | Activity (Oryzias latipes [2]) | Activity (Oryzias latipes [3])
1.5 | COc1ccccc1C(=O)Nc1ccc(Cl)c(-c2nc3ccccc3[nH]2)c1 | – | –
5.9 | O=C(Nc1ccc(Cl)c(-c2nc3ccccc3[nH]2)c1)c1ccc(Cl)cc1 | – | –
7.1 | N#Cc1ccc(C(=O)Nc2ccc(Cl)c(-c3nc4ccccc4[nH]3)c2)cc1 | – | –
– | CCOc1cc(C(=O)Nc2ccc(Cl)c(-c3nc4ccccc4[nH]3)c2)cc(OCC)c1OCC | Non-toxic | –
11 | COc1ccc(C(=O)Nc2ccc(Cl)c(-c3nc4ccccc4[nH]3)c2)cc1 | – | –
– | COc1cc(C(=O)Nc2ccc(Cl)c(-c3nc4ccccc4[nH]3)c2)cc(OC)c1OC | Non-toxic | –
6.9 | CN(C)c1ccc(C(=O)Nc2ccc(Cl)c(-c3nc4ccccc4[nH]3)c2)cc1 | – | –
8 | O=C(Nc1ccc(Cl)c(-c2nc3ccccc3[nH]2)c1)c1ccccc1 | – | –
1 | CCOc1cc(C(=O)Nc2cccc(-c3nc4ccccc4[nH]3)c2)cc(OCC)c1OCC | – | –
11 | O=C(Nc1ccc(Cl)c(-c2nc3ccccc3[nH]2)c1)c1cccc(C(F)(F)F)c1 | Non-toxic | –
5.2 | O=C(Nc1ccc(Cl)c(-c2nc3ccccc3[nH]2)c1)c1ccc(F)cc1 | – | –

SMILES | Ratio IC50 [1] | Activity (Oryzias latipes [2]) | Activity (Oryzias latipes [3])
CC1=C2C[C@H]3[C@@H](CC=C4C[C@@H](O)CC[C@@]43C)[C@@H]2CC[C@]12O[C@@H]1C[C@H](C)CN[C@H]1[C@H]2C [CYCLOPAMINE] | 11 | Non-toxic | Toxic
